Data set [1] concerns Klebsiella pneumoniae. Description: Potentiation of colistin-induced antibacterial activity against Klebsiella pneumoniae 2210291 harbouring mcr-1 gene assessed as reduction in colistin MIC at 15 uM incubated for 16 hrs by broth microdilution method. In kind it is functional, organism-based. Summed up: (§1)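 For the dose-response, colistin MIC was measured against mcr-1 plasmid-bearing E. coli, K. pneumoniae and A. baumannii while the adjuvant concentration was lowered stepwise (30, 15 μM, down to 5 μM). The aim was to find where the MIC rose above the 2 μg/mL CLSI susceptibility breakpoint.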
For orientation: In broth dilution the organism is exposed to a series of concentrations in liquid medium.

For data set [2], the system named is Klebsiella pneumoniae. Description: Potentiation of colistin-induced antibacterial activity against Klebsiella pneumoniae 2210291 harbouring mcr-1 gene assessed as reduction in colistin MIC at 5 uM incubated for 16 hrs by broth microdilution method (reference value: 16 ug/ml). The class given is functional. The following applies: Klebsiella pneumoniae, 2210291, 16 h. The gist of the method:
as §1

For data set [3], the system named is Acinetobacter baumannii. Description: Potentiation of colistin-induced antibacterial activity against Acinetobacter baumannii 17978 harbouring mcr-1 gene assessed as colistin sensitization activity in presence of Tween 80 at 30 uM incubated for 16 hrs by broth microdilution method. In kind it is functional, organism-based. The gist of the method:
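To exclude nonspecific aggregation, colistin resensitization of A. baumannii 17978+mcr-1 was run with adjuvant at 30 μM, with and without 0.01% Tween 80.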

For data set [4], the system named is Acinetobacter baumannii. Put plainly: Antivirulence activity in Acinetobacter baumannii 4106 infected Galleria mellonella larvae model assessed as survival rate at 50 mg/kg measured at 24 hrs interval over 4 days. In kind it is functional. The gist of the method: (§2)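 A. baumannii 4106 was given to Galleria mellonella larvae at 6 × 10^5 CFU, the lethal inoculum found by dose escalation. Larvae were treated with colistin 50 mg/kg, adjuvant 50 mg/kg, colistin plus adjuvant (50 mg/kg each), or tigecycline 100 mg/kg as positive control. Survival was scored out to day 4.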

In data set [5] the test system is Escherichia coli. Put plainly: Potentiation of colistin-induced antibacterial activity against Escherichia coli YD626 harbouring mcr-1 gene assessed as colistin MIC at 50 uM incubated for 16 hrs by broth microdilution method (reference value: 8 ug/ml). In kind it is functional. The note with it: YD626, 16 h.
Data set [6] relates to Acinetobacter baumannii. Put plainly: Potentiation of colistin-induced antibacterial activity against Acinetobacter baumannii 3941 assessed as reduction in colistin MIC at 15 uM incubated for 16 hrs by broth microdilution method (reference value: 512 ug/ml). The class given is functional. The following applies: Acinetobacter baumannii, 3941, 16 h.
Data set [7] concerns Escherichia coli. Put plainly: Potentiation of colistin-induced antibacterial activity against Escherichia coli YD626 harbouring mcr-1 gene assessed as reduction in colistin MIC at 5 uM incubated for 16 hrs by broth microdilution method (reference value: 8 ug/ml). The note with it: YD626, 16 h. The class given is functional. Summed up:
as §1

For data set [8], the system named is Klebsiella pneumoniae. Put plainly: Potentiation of colistin-induced antibacterial activity against Klebsiella pneumoniae C3 assessed as reduction in colistin MIC at 15 uM incubated for 16 hrs by broth microdilution method (reference value: 512 ug/ml). The class given is functional. The note with it: C3, 16 h.
In data set [9] the test system is Acinetobacter baumannii. Description: Antivirulence activity in Acinetobacter baumannii 4106 infected Galleria mellonella larvae model assessed as survival rate in presence of colistin at 50 mg/kg measured at 24 hrs interval over 4 days (reference value: 7 %). In kind it is functional. The gist of the method: as §2
A short description of data set [10]: Cytotoxicity against mouse 4T1 cells assessed as reduction in cell viability in presence of 1 ug/ml colistin incubated for 18 hrs by MTT assay. The class given is cell-based. Summed up: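 4T1 mouse mammary tumor cells exposed to compound for 18 h, alone or together with colistin at 1 μg/mL. Medium then aspirated and replaced with 0.5 mg/mL MTT in culture medium for colorimetric viability read-out. CT50 taken as the concentration giving 50% cell viability.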
A general note: Tetrazolium dyes change colour on reduction, which living cells bring about.

Active and inactive are the calls of the source. The rule behind the calls is not given here.

The term MIC denotes the lowest concentration that inhibits growth of the organism. Broadly, the CC50 is the concentration at which the toxic effect on the cells reaches its halfway point. Regarding `O=C(NCCc1c[nH]c2ccc(Br)cc12)Nc1cc(Cl)c(Br)c(Cl)c1`, the result in the data set with Klebsiella pneumoniae [1] and with Acinetobacter baumannii [3] was Active. The minimal inhibitory concentration (MIC) in the data set with Klebsiella pneumoniae [2] was 2 µg/mL; with Escherichia coli [5], 1 µg/mL; in the data set on Acinetobacter baumannii [6] it was 4 µg/mL; in the data set with Escherichia coli [7], 1 µg/mL; in the data set on Klebsiella pneumoniae [8] it was 0.5 µg/mL. The Activity stood at 0% with Acinetobacter baumannii [4] and 47% in the data set on Acinetobacter baumannii [9]. Besides, the cytotoxic concentration (CC50) at 18 h in data set [10] came out at 64.9 µM.

(Values after ChEMBL document CHEMBL4304756, “Second-Generation Tryptamine Derivatives Potently Sensitize Colistin Resistant Bacteria to Colistin” (ACS Med Chem Lett, 2019).)
